M1 ag = activates the M1 muscarinic receptor; CHO-M1 cells, Fluo-4 calcium fluorescence, agonist mode; stronger effect = higher value; B-score at 10 µM; 64,000 compounds, 3% hits; AID 626;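 active means fluorescence rise, raw or as B-score row- and column-corrected plate score, outside the 99.7% band of its plate's samples, either direction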
SF-1 act = activates the human nuclear receptor SF-1 | CHO-K1 Gal4-SF-1 LBD luciferase reporter; % increase over DMSO SF-1-specific signal | activation, % at 10 µM | 65,000 compounds, 1.9% hits | AID 522;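 active means activation above the mean activation of all tested compounds plus 3 SD, cut at about 50% in these data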
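Assay system – CHO-K1 cells with Gal4–hSF-1 LBD chimera plus Gal4-driven luciferase · Quantity – 4,000 cells per well · Times – compound added 1 h post-seeding, 20 h exposure at 37 °C, 5% CO2 · Measured by – luciferase light emission · Benchmarks – DMSO and mock-transfected background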
D1 mod = D1 dopamine receptor (human) allosteric modulation. P21728. HEK293 D1, CRE-luciferase, dopamine EC30 potentiation; actives deviate in either direction. B-score at 10 µM. 58,000 compounds, 5.9% hits. AID 641;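 active means luminescence count or its row- and column-corrected plate score outside the 99.7% band of the plate's sample wells, on either side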
Target sequence (P21728 whole entry, looked up): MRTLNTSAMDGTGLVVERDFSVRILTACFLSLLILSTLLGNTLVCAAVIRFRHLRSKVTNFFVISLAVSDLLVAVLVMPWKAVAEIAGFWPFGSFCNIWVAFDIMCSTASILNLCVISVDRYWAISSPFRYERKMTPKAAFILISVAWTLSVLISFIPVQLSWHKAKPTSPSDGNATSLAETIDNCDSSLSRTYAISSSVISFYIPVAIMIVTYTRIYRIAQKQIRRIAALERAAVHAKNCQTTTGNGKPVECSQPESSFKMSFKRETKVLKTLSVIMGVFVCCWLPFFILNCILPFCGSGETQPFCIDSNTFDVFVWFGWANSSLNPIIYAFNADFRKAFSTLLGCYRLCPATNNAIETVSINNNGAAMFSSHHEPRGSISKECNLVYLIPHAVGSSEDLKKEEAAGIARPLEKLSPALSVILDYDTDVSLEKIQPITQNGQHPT
RORA act = RORA (human) activation; P35398; CHO-K1 Gal4-RORA LBD luciferase reporter, luminescence; percent increase over mock-subtracted basal signal; activation, % at 10 µM; 65,000 compounds, 1.5% hits;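 active means activation above the mean of all tested compounds plus 3 SD, cut at about 49% in these data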
mHtt clearance = mutant huntingtin protein clearance. HeLa Exon1htt(103Q)mCFP, aggregate imaging; zero = plate's median compound well. inhibition, % at 1.5 µM. 47,000 compounds, 0.42% hits. AID 853;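 active means inhibition of aggregate fluorescence above about 70%, also judged a hit by eye on the cell image, limit read from the data, passing the limit was not always enough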;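 further: cells exposed to compound for three days before fixation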
M1 antagonist = antagonists of rat M1 muscarinic receptor; P08482; CHO-M1 cells, Fluo-4 calcium, ACh EC80 antagonist mode; stronger effect = lower value; B-score at 10 µM; 64,000 compounds, 3.4% hits;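 active means calcium fluorescence response, raw or row-and-column corrected B-score, differing from the plate sample mean either way at a set confidence level, mostly lower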
Numbers stand for hits; i = inactive; nt = not tested or not shown. An excerpt weighted towards active compounds, which were near 11% of everything screened.

SMILES	M1 ag	SF-1 act	D1 mod	RORA act	mHtt clearance	M1 antagonist
c1ccc(CSc2ncn(-c3ccccc3)n2)cc1	i	81.0	i	i	i	i
CN1CCN(S(=O)(=O)c2ccc(NC(=O)c3ccc(F)cc3)cc2)CC1	i	i	i	i	nt	3.46
CC(C)Oc1ccc(C2CC(=O)NC3=C2C(=O)CCC3)cc1 (configuration not stated)	i	i	-5.39	i	i	i
C=CCSc1nncn1/N=C/c1ccc(OC)cc1	i	83.3	i	90.8	i	i
COc1ccccc1-c1nnc2sc(-c3ccc(N(C)C)cc3)nn12	i	i	7.47	i	nt	i
COc1ccc(OCCSc2ncccn2)cc1	i	55.7	i	i	i	i
O=C(Nc1ccc(Nc2ccccc2)cc1)c1ccco1	nt	87.0	nt	60.3	i	nt
CC(=O)c1ccc(Oc2ncnc3sccc23)c(CN2CCOCC2)c1	-2.85	i	i	i	nt	i
CCOC(=O)C1CCN(S(=O)(=O)c2ccc3c4c(cccc24)C(=O)N3)CC1	i	i	i	i	nt	i
CCn1cc(C(=O)NCc2ccc(C)o2)c2cc(OC)c(OC)cc2c1=O	nt	i	-6.3	i	i	nt
CC1(C)Cc2nc3sc4c(SCC(=O)NCc5ccco5)ncnc4c3cc2CO1	i	81.0	i	i	i	i
O=C(NCc1cccs1)c1cnn2cccnc12	i	i	i	i	nt	i
O=C(Cn1cnc2ccccc2c1=O)Nc1ccc2c(c1)OCCO2	i	59.1	i	i	nt	i
Cc1cc(N)c(-n2cc3c(=O)n(C)c(=O)n(C)c3c2)cc1C	i	i	i	54.0	nt	i
O=C(CSC1=NCCS1)N1CCc2ccccc21	i	i	nt	i	i	i
Cc1ccc(C)c(CSc2nnc(-c3cccs3)n2Cc2ccco2)c1	nt	nt	nt	nt	i	nt
COc1ccc(C)cc1NC(=O)C1CCCN(S(=O)(=O)c2c(C)noc2/C=C/N(C)C)C1 (configuration not stated)	i	i	i	i	nt	i
CCN(CC)S(=O)(=O)c1ccc(C(=O)OCCN2C(=O)CCC2=O)cc1	i	i	-4.9	i	nt	i
O=S(=O)(NCc1cn2ccsc2n1)c1ccc2c(c1)OCCO2	i	i	i	i	i	i
CCOC(=O)c1sc(NC(=O)CSc2nnc3c4ccccc4n(CC)c3n2)nc1C	i	nt	i	nt	nt	i
CCn1c(SCC(=O)Nc2oc(-c3ccccc3)c(-c3ccccc3)c2C#N)nnc1-c1cc(OC)cc(OC)c1	nt	nt	nt	nt	i	nt
Cn1c(=O)cc(SCC(=O)NCCN2CCN(c3ccccc3F)CC2)c2cc(Cl)ccc21	i	i	i	i	nt	i
CCOC(=O)/C=C(\C)Nc1cc(C)nn1-c1ccccc1	nt	i	-4.8	i	nt	nt
CCCn1nnnc1SCC(=O)c1ccc2c(c1)OCCO2	i	i	i	i	i	i
O=C(NC1CCCC1)c1ccc(CS(=O)(=O)c2ccc(Br)cc2)o1	i	i	i	i	i	i
SMILES	M1 ag	SF-1 act	D1 mod	RORA act	mHtt clearance	M1 antagonist
CCOC(=O)c1c(NC(=O)CSc2n[nH]c(CNc3ccccc3)n2)sc(C)c1C	nt	nt	nt	nt	i	nt
COc1c(C)cccc1C(=O)Nc1ccc(N2CCN(S(C)(=O)=O)CC2)cc1	i	106.8	i	i	i	i
CCn1c(=O)c2cc(C(=O)N3CCN(C(=O)c4ccco4)CC3)sc2c2ccccc21	5.21	i	i	i	nt	i
CCCCN1CC(O)=C(c2nc3ccccc3s2)C1=N	i	73.7	i	i	nt	i
N#Cc1cc2c(nc1SCC(O)CS(=O)(=O)Cc1ccccc1)CCCC2 (configuration not stated)	i	i	-3.55	i	i	i
CC(C)(C)n1ncc2c(=O)n(CC(=O)c3ccccc3)cnc21	i	93	i	55	i	i
Cc1ccc2c(c1)-c1c(cnn1CC(=O)O)CO2	i	i	i	i	nt	i
Cc1ccc2nc(NC(=O)COC(=O)c3ccco3)sc2c1	i	i	nt	60.6	nt	i
O=C1Nc2ccccc2/C1=N\c1sc2c(c1C(=O)Nc1ccccc1)CCCC2	nt	nt	nt	nt	i	nt
O=C(CSc1ccc2nnc(-c3cccnc3)n2n1)N1CCc2ccccc21	-2.91	i	i	i	nt	i
O=C(Nc1ccccc1)Nc1cccc2cccnc12	i	i	i	86.2	i	i
O=C(Cn1ncc2c(=O)oc3ccccc3c21)N1CCN(C(=O)c2ccco2)CC1	i	i	i	i	nt	i
CC1(C)CC2(CCO1)N1CC3(C)CN2CC(C)(C1)C3O (configuration not stated)	i	i	i	i	nt	i
Cn1c(SCc2ccccc2F)nnc1-c1cnccn1	i	i	i	65	nt	i
O=C(NC1CCCC1)c1cc(-c2cccs2)on1	i	i	i	109.0	i	i
CC(C)OC(=O)CC(=O)c1sc2nc3c(cc2c1N)CN(C)CC3	7.3	i	i	i	nt	i
COC(=O)NC1CSCC1OC(=O)CN1C(=O)c2ccccc2C1=O (configuration not stated)	i	i	i	i	nt	i
Brc1ccc(NC2=Nc3ccccc3CC2)cc1	nt	nt	nt	nt	i	nt
CCCc1c(CC)c(=N)c2ccccc2n1C	i	i	i	i	nt	i
CCOC(=O)c1cnc2ccc(Br)cc2c1NCCO	i	nt	i	nt	nt	i
CCN1C2=C(C(=O)CCC2)C(c2ccc(O)cc2)C2=C1CCCC2=O	i	i	i	i	i	i
Cc1noc(C)c1COC(=O)CCc1nc2ccccc2c(=O)[nH]1	i	i	i	i	i	i
CCOC(=O)CC(=O)CSCC(=O)Nc1ccc(C)cc1	i	i	i	i	i	i
COc1ccc(-c2nc3ccc(N4CCCC4)cc3c(=O)[nH]2)cc1OC	nt	nt	nt	nt	i	nt
c1ccc(Cc2nnc3sc(-c4cccnc4)nn23)cc1	i	i	i	i	i	i
SMILES	M1 ag	SF-1 act	D1 mod	RORA act	mHtt clearance	M1 antagonist
COc1cc(OC)nc(NC(=O)CSc2nnc(-c3ccccc3)n2C2CCCCC2)n1	i	i	i	i	nt	i
Cc1ccc(SCC(=O)NC(=O)NCc2ccco2)cc1C	nt	nt	nt	nt	i	nt
CCOC(=O)CNC(=O)c1ccc2c(c1)OCCO2	i	53	i	i	nt	i
COc1ccc(Nc2nc(N3CCCC3)c3ccccc3n2)cc1	i	i	-6.93	i	nt	i
CC(C)C(=O)Nc1ccc(NC(=O)c2cc3ccccc3o2)cc1	i	i	nt	59.4	i	i
Cc1c(C(=O)NCC2CCCO2)oc2ccc3c(c12)C(=O)CC(C)(C)O3 (configuration not stated)	i	61.5	nt	i	i	i
CCOC(=O)c1sc(=S)n(C)c1N	i	i	4.53	i	nt	i
O=C(Nc1nc2cc3c(cc2s1)OCO3)C1=COCCO1	i	i	-8.33	i	nt	i
Cc1ccc(SCc2cn3c(C)csc3n2)cc1	i	i	-4.63	i	i	i
COC(=O)c1cc(S(=O)(=O)N2CCOCC2)c(N2CCOCC2)cc1N1CCOCC1	i	i	i	i	nt	i
Cc1ccc2c(c1)c1c3n2CCCNC3CCC1 (configuration not stated)	i	i	i	54	nt	i
COc1ccc(CNc2ccc(C(=O)O)cc2)cc1	i	78.0	i	i	i	i
